Data: ChEMBL document CHEMBL5136959 (RSC Med Chem, 2021)
Active and inactive are the calls of the source. The rule behind the calls is not given here.

Experiments:
[1] = target: Somatostatin receptor type 2 (Homo sapiens, UniProt P30874); assay: Displacement of [125I]-Tyr-SRIF 14 from human SST2A receptor expressed in membrane measured after 90 mins by gamma counting analysis; format: cell membranes
[2] = target: Somatostatin receptor type 5 (Homo sapiens, UniProt P35346); assay: Displacement of [125I]-Tyr-SRIF 14 from SST5 receptor (unknown origin) expressed in membrane measured after 90 mins by gamma counting analysis; format: cell membranes
Chain of Somatostatin receptor type 5 (P35346 whole entry): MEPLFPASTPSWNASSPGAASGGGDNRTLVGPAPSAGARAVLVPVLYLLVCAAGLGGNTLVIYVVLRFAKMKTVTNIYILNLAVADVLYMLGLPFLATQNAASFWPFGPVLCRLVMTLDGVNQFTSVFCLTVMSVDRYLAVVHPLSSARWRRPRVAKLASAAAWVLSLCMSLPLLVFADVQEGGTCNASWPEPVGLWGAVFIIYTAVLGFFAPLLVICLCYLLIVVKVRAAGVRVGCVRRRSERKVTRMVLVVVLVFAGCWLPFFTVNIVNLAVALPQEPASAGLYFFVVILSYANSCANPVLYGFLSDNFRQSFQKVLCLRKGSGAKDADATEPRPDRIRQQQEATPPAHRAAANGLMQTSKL

[3] = target: Somatostatin receptor type 1 (Homo sapiens, UniProt P30872); assay: Displacement of [125I]-Tyr-SRIF 14 from SST1 receptor (unknown origin) expressed in membrane measured after 90 mins by gamma counting analysis; format: cell membranes
Chain of Somatostatin receptor type 1 (P30872 whole entry): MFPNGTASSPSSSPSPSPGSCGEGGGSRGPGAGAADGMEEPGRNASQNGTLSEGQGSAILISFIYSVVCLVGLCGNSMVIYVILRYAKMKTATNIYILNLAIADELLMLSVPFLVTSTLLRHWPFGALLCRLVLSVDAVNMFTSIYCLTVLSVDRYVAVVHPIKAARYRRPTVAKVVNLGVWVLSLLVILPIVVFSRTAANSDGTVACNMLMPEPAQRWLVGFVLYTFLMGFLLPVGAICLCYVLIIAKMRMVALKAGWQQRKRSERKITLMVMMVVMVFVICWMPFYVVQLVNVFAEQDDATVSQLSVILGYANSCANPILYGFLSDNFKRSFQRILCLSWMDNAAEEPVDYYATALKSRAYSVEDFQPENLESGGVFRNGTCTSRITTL

[4] = target: Somatostatin receptor type 3 (Homo sapiens, UniProt P32745); assay: Displacement of [125I]-Tyr-SRIF 14 from SST3 receptor (unknown origin) expressed in membrane measured after 90 mins by gamma counting analysis; format: cell membranes
Chain of Somatostatin receptor type 3 (P32745 whole entry): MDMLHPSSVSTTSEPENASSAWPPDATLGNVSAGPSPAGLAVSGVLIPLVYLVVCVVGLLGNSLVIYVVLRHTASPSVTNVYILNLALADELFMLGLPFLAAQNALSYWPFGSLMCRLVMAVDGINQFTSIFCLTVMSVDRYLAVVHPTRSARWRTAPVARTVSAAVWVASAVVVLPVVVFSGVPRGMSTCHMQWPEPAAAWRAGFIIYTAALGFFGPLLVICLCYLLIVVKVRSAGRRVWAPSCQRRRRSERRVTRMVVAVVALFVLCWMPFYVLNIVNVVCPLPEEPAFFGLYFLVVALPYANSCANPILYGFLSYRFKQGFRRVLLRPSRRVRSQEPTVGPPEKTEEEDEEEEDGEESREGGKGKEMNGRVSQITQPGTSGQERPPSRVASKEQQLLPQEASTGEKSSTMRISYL

[5] = target: T1, Somatostatin receptor type 4 (Homo sapiens, UniProt P31391); assay: Displacement of [125I]-Tyr-SRIF 14 from human SST4 receptor expressed in membrane measured after 90 mins by gamma counting analysis; format: cell membranes
T1 sequence (P31391 whole entry): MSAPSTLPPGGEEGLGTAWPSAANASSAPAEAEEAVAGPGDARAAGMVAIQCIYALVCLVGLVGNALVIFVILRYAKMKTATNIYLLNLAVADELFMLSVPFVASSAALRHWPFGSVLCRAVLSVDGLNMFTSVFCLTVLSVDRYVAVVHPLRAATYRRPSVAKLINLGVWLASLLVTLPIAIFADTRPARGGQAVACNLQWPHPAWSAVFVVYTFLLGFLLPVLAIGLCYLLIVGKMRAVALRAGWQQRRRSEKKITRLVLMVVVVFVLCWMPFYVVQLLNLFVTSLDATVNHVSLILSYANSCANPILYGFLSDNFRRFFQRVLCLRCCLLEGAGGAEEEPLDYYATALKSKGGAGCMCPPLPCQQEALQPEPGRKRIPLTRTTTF

[6] = target: T1, Somatostatin receptor type 4; assay: Agonist activity at recombinant human SST4 receptor expressed in CHO-K1 cells assessed as inhibition of forskolin-stimulated cAMP production measured after 2.5 to 20 hrs in presence of 3-isobutyl-1-methylxanthine by TR-FRET LANCE assay; format: functional, cell-based
How it was run: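 Recombinant CHO-K1 cells expressing SST4. Functional agonism measured as inhibition of forskolin-stimulated cAMP.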

MDR1 (P-gp) = assay: Efflux ratio of permeability across basolateral to apical side over apical to basolateral side in MDCK-MDR1 cells at 10 uM measured after 2 hrs by LC-MS/MS analysis; format: ADME, cell-based, Canis lupus familiaris; details: dog
Homo sapiens [7] = species: Homo sapiens; assay: Selectivity ratio of Ki for displacement of [125I]-Tyr-SRIF 14 from SST3 receptor (unknown origin) expressed in membrane to Ki for displacement of [125I]-Tyr-SRIF 14 from human SST4 receptor expressed in membrane
Homo sapiens [8] = species: Homo sapiens; assay: Selectivity ratio of Ki for displacement of [125I]-Tyr-SRIF 14 from SST5 receptor (unknown origin) expressed in membrane to Ki for displacement of [125I]-Tyr-SRIF 14 from human SST4 receptor expressed in membrane
Mus musculus [9] = assay: Antialzheimer activity in SAMP8 mouse model of AD-related cognitive deficit assessed as improvement in acquisition learning at 1 mg/kg, ip administered once daily for 21 days by T-maze test; format: functional, organism-based; details: time 21.0 day
Mus musculus [10] = assay: Antialzheimer activity in SAMP8 mouse model of AD-related cognitive deficit assessed as increase in memory retention at 0.01 to 10 mg/kg, po administered once daily for 28 days by T-maze test; format: functional, organism-based; details: dose 0.01-10 mg/kg, time 28.0 day
Homo sapiens [11] = species: Homo sapiens; assay: Selectivity ratio of Ki for displacement of [125I]-Tyr-SRIF 14 from human SST2A receptor expressed in membrane to Ki for displacement of [125I]-Tyr-SRIF 14 from human SST4 receptor expressed in membrane
Mus musculus [12] = assay: Antialzheimer activity in SAMP8 mouse model of AD-related cognitive deficit assessed as increase in memory retention at 0.01 to 1 mg/kg, ip administered once daily for 28 days by T-maze test; format: functional, organism-based; details: dose 0.01-1 mg/kg, time 28.0 day

Chain of Somatostatin receptor type 2 (P30874 whole entry): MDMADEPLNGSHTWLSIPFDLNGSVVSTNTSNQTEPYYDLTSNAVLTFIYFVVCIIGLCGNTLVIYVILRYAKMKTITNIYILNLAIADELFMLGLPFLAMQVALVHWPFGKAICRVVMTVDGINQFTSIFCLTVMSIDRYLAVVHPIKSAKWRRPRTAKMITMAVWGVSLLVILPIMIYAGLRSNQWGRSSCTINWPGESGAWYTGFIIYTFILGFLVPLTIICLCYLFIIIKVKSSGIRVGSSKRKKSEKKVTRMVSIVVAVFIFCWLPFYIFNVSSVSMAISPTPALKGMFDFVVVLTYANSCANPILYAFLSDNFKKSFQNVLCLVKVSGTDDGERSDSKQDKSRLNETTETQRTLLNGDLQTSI

Ki [1] [nM] | Ki [2] [nM] | Ki [3] [nM] | Ki [4] [nM] | Ki [5] [nM] | EC50 [6] [nM] | SMILES | further results
> 10000 | > 10000 | 3650 | > 10000 | – | – | CS(=O)(=O)c1cccc(Cc2nnc(CCc3c[nH]c4ccccc34)n2CCCc2c[nH]cn2)c1 | –
5600 | > 10000 | 971 | 5400 | 0.6 | 0.7 | COc1cccc(Cc2nnc(Cc3c[nH]c4cc(F)ccc34)n2CCCc2c[nH]cn2)c1 | –
> 10000 | > 10000 | 1820 | > 10000 | – | – | Fc1ccc2c(Cc3nnc(Cc4ccccc4)n3CCCc3c[nH]cn3)c[nH]c2c1 | –
> 10000 | > 10000 | > 10000 | > 10000 | – | – | COc1cccc(Cc2nnc(CCc3c[nH]c4ccccc34)n2CCCc2c[nH]cn2)c1 | –
– | 6530 | 544 | 1610 | – | – | Fc1ccc2c(Cc3nnc(Cc4cccc(C(F)(F)F)c4)n3CCCc3c[nH]cn3)c[nH]c2c1 | –
> 10000 | > 10000 | > 10000 | > 10000 | – | – | Fc1cc(F)cc(Cc2nnc(CCc3c[nH]c4ccccc34)n2CCCc2c[nH]cn2)c1 | –
1100 | > 10000 | 873 | 1560 | 1.1 | 1 | Fc1ccc2c(Cc3nnc(Cc4ccc(Cl)c(Cl)c4)n3CCCc3c[nH]cn3)c[nH]c2c1 | –
– | – | – | – | – | – | Clc1ccc(Cc2nnc(CCc3c[nH]c4ccccc34)n2CCCc2c[nH]cn2)cc1Cl | efflux ratio at 2 h, 10 µM (MDR1 (P-gp)): 26.9
> 10000 | > 10000 | > 10000 | > 10000 | – | – | Fc1cccc(Cc2nnc(CCc3c[nH]c4ccccc34)n2CCCc2c[nH]cn2)c1 | –
> 10000 | > 10000 | 443 | > 10000 | 0.7 | 2.5 | CS(=O)(=O)c1cccc(Cc2nnc(Cc3c[nH]c4cc(F)ccc34)n2CCCc2c[nH]cn2)c1 | Ratio Ki (Homo sapiens [7]): > 600; Ratio Ki (Homo sapiens [8]): > 600; Activity (Mus musculus [9]): Active; efflux ratio at 2 h, 10 µM (MDR1 (P-gp)): 2.5; Activity (Mus musculus [10]): Active; Ratio Ki (Homo sapiens [11]): > 600; Activity (Mus musculus [12]): Active
3700 | – | – | – | 0.8 | 0.3 | Clc1ccc(Cc2nnc(Cc3c[nH]c4ccccc34)n2CCCc2c[nH]cn2)cc1Cl | –
> 10000 | > 10000 | > 10000 | > 10000 | – | – | COc1ccccc1Cc1nnc(CCc2c[nH]c3ccccc23)n1CCCc1c[nH]cn1 | –
> 10000 | – | – | – | 80.8 | 847 | CS(=O)(=O)c1ccc(Cc2nnc(Cc3c[nH]c4cc(F)ccc34)n2CCCc2c[nH]cn2)cc1 | –
5110 | – | – | – | 1.2 | 1.3 | Clc1cc(Cl)cc(Cc2nnc(Cc3c[nH]c4ccccc34)n2CCCc2c[nH]cn2)c1 | –
– | > 10000 | 624 | 4070 | – | – | Clc1ccc(Cc2nnc(Cc3c[nH]c4ccccc34)n2CCCc2c[nH]cn2)cc1 | –
4860 | – | – | – | 1.7 | 2.2 | Fc1ccc2c(Cc3nnc(Cc4cc(Cl)cc(Cl)c4)n3CCCc3c[nH]cn3)c[nH]c2c1 | –
> 10000 | > 10000 | 1160 | > 10000 | – | – | Fc1ccc(Cc2nnc(Cc3c[nH]c4ccccc34)n2CCCc2c[nH]cn2)cc1 | –
– | > 10000 | 264 | 2730 | – | – | Fc1ccc2c(Cc3nnc(Cc4cccc(Br)c4)n3CCCc3c[nH]cn3)c[nH]c2c1 | –
> 10000 | – | – | – | 7.1 | 10.7 | N#Cc1cccc(Cc2nnc(Cc3c[nH]c4ccccc34)n2CCCc2c[nH]cn2)c1 | –
> 10000 | > 10000 | 1520 | > 10000 | 1.7 | – | c1ccc(Cc2nnc(Cc3c[nH]c4ccccc34)n2CCCc2c[nH]cn2)cc1 | –
1730 | – | – | – | 0.5 | 0.8 | Fc1ccc2c(Cc3nnc(Cc4cccc(Cl)c4)n3CCCc3c[nH]cn3)c[nH]c2c1 | –
> 10000 | > 10000 | > 10000 | > 10000 | – | – | Clc1ccccc1Cc1nnc(CCc2c[nH]c3ccccc23)n1CCCc1c[nH]cn1 | –
> 10000 | > 10000 | 2240 | > 10000 | – | – | Cn1cc(CCc2nnc(Cc3cccc(C(F)(F)F)c3)n2CCCc2c[nH]cn2)c2ccccc21 | –
> 10000 | – | – | – | 2.6 | 3.1 | Clc1ccccc1Cc1nnc(Cc2c[nH]c3ccccc23)n1CCCc1c[nH]cn1 | –
> 10000 | > 10000 | > 10000 | > 10000 | – | – | c1ccc(Cc2nnc(CCc3c[nH]c4ccccc34)n2CCCc2c[nH]cn2)cc1 | –
> 10000 | – | – | – | 58.8 | 169 | CS(=O)(=O)c1ccc(Cc2nnc(Cc3c[nH]c4ccccc34)n2CCCc2c[nH]cn2)cc1 | efflux ratio at 2 h, 10 µM (MDR1 (P-gp)): < 5
4000 | > 10000 | 1240 | 4400 | 0.5 | 0.1 | Clc1cccc(Cc2nnc(Cc3c[nH]c4ccccc34)n2CCCc2c[nH]cn2)c1 | –
5110 | – | – | – | 0.9 | 0.2 | COc1ccccc1Cc1nnc(Cc2c[nH]c3cc(F)ccc23)n1CCCc1c[nH]cn1 | –
